Measurements reported in ChEMBL document CHEMBL2040727, “Substituted thiazoles VI. Synthesis and antitumor activity of new 2-acetamido- and 2 or 3-propanamido-thiazole analogs” (2012).

Key:
Type in all cases: functional
[1] = test system: DU-145; experiment: Growth inhibition of human DU145 cells at 10 uM after 48 hrs by coulter counter analysis; conditions: DU-145, 48 h, read-out: GI
In short: (§1)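 Single-dose NCI 60-line panel screen of test compounds. Cells grown in RPMI 1640 with 10% FBS. Compounds dissolved in DMSO, then diluted in phosphate buffer saline (final DMSO below 1%). Wells run in duplicate at 6 × 10⁴ cells/ml. Controls held PBS and DMSO at matching dilutions. Incubation 48 h at 37 °C under humidified 5% CO2. Cells diluted tenfold in saline and counted by Coulter counter. Percent growth inhibition taken from mean-graph of treated-cell growth.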

[2] = test system: HL-60(TB); experiment: Growth inhibition of human HL-60(TB) cells at 10 uM after 48 hrs by coulter counter analysis; conditions: HL-60, 48 h, read-out: GI
In short: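 Cells grown in RPMI 1640 with 10% FBS. Compound was dissolved in DMSO and diluted in PBS (under 1% DMSO final), then added in duplicate wells to culture at 6 × 10⁴ cells/ml. PBS/DMSO vehicle controls were included. Incubated at 37 °C, humidified 5% CO₂, for 48 h. Cells were diluted 10-fold in saline and Coulter-counted. Single-dose NCI-60 screen, read as percent growth inhibition.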

[3] = test system: NCI-H460; experiment: Growth inhibition of human NCI-H460 cells at 10 uM after 48 hrs by coulter counter analysis; conditions: NCI-H460, 48 h, read-out: GI; in short: as §1
[4] = test system: RXF 393; experiment: Growth inhibition of human RXF393 cells at 10 uM after 48 hrs by coulter counter analysis; conditions: RXF 393, 48 h, read-out: GI; in short: as §1
[5] = test system: PC-3; experiment: Growth inhibition of human PC3 cells at 10 uM after 48 hrs by coulter counter analysis; conditions: PC-3, 48 h, read-out: GI; in short: as §1
[6] = test system: A549; experiment: Growth inhibition of human A549/ATCC cells at 10 uM after 48 hrs by coulter counter analysis; conditions: A549, 48 h, read-out: GI; in short: as §1
[7] = Growth inhibition of human Hs 578T cells at 10 uM after 48 hrs by coulter counter analysis; conditions: read-out: GI; in short: as §1
[8] = test system: SNB-19; experiment: Growth inhibition of human SNB19 cells at 10 uM after 48 hrs by coulter counter analysis; conditions: SNB-19, 48 h, read-out: GI; in short: as §1
[9] = test system: BT-549; experiment: Growth inhibition of human BT549 cells at 10 uM after 48 hrs by coulter counter analysis; conditions: BT-549, 48 h, read-out: GI; in short: as §1
[10] = test system: HCT-15; experiment: Growth inhibition of human HCT15 cells at 10 uM after 48 hrs by coulter counter analysis; conditions: HCT-15, 48 h, read-out: GI; in short: as §1
[11] = test system: HCC 2998; experiment: Growth inhibition of human HCC2998 cells at 10 uM after 48 hrs by coulter counter analysis; conditions: HCC 2998, 48 h, read-out: GI; in short: as §1
[12] = test system: K562; experiment: Growth inhibition of human K562 cells at 10 uM after 48 hrs by coulter counter analysis; conditions: K562, 48 h, read-out: GI; in short: as §1
[13] = test system: UO-31; experiment: Growth inhibition of human UO31 cells at 10 uM after 48 hrs by coulter counter analysis; conditions: UO-31, 48 h, read-out: GI
In short: (§2)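 Single-dose screen in the NCI 60 cell line panel. Cells grown in RPMI 1640 with 10% FBS. Compounds dissolved in DMSO and diluted in phosphate buffered saline, final DMSO under 1%. Duplicate wells seeded from culture at 6 × 10⁴ cells/ml. Incubated 48 h at 37 °C, humidified, 5% CO2. Cells diluted tenfold in saline and Coulter-counted. Percent growth inhibition computed against PBS/DMSO controls.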

[14] = test system: SK-MEL-28; experiment: Growth inhibition of human SK-MEL-28 cells at 10 uM after 48 hrs by coulter counter analysis; conditions: SK-MEL-28, 48 h, read-out: GI; in short: as §1
[15] = test system: MDA-MB-468; experiment: Growth inhibition of human MDA-MB-468 cells at 10 uM after 48 hrs by coulter counter analysis; conditions: MDA-MB-468, 48 h, read-out: GI; in short: as §1
[16] = test system: CAKI-1; experiment: Growth inhibition of human Caki1 cells at 10 uM after 48 hrs by coulter counter analysis; conditions: CAKI-1, 48 h, read-out: GI; in short: as §1
[17] = test system: Malme-3M; experiment: Growth inhibition of human MALME-3M cells at 10 uM after 48 hrs by coulter counter analysis; conditions: read-out: GI; in short: as §1
[18] = test system: RPMI-8226; experiment: Growth inhibition of human RPMI8226 cells at 10 uM after 48 hrs by coulter counter analysis; conditions: RPMI-8226, 48 h, read-out: GI; in short: as §1
[19] = test system: SW-620; experiment: Growth inhibition of human SW620 cells at 10 uM after 48 hrs by coulter counter analysis; conditions: SW-620, 48 h, read-out: GI; in short: as §2
[20] = test system: 786-0; experiment: Growth inhibition of human 786-0 cells at 10 uM after 48 hrs by coulter counter analysis; conditions: 786-0, 48 h, read-out: GI; in short: as §1
[21] = test system: A498; experiment: Growth inhibition of human A498 cells at 10 uM after 48 hrs by coulter counter analysis; conditions: A498, 48 h, read-out: GI; in short: as §1
[22] = Growth inhibition of human NCI-ADR-RES cells at 10 uM after 48 hrs by coulter counter analysis; conditions: read-out: GI; in short: as §1
[23] = test system: HT-29; experiment: Growth inhibition of human HT-29 cells at 10 uM after 48 hrs by coulter counter analysis; conditions: HT-29, 48 h, read-out: GI; in short: as §1
[24] = test system: SF-539; experiment: Growth inhibition of human SF539 cells at 10 uM after 48 hrs by coulter counter analysis; conditions: SF-539, 48 h, read-out: GI; in short: as §1
[25] = test system: SF-268; experiment: Growth inhibition of human SF268 cells at 10 uM after 48 hrs by coulter counter analysis; conditions: SF-268, 48 h, read-out: GI; in short: as §1
[26] = test system: COLO 205; experiment: Growth inhibition of human COLO205 cells at 10 uM after 48 hrs by coulter counter analysis; conditions: COLO 205, 48 h, read-out: GI; in short: as §1
[27] = test system: OVCAR-3; experiment: Growth inhibition of human OVCAR3 cells at 10 uM after 48 hrs by coulter counter analysis; conditions: OVCAR-3, 48 h, read-out: GI; in short: as §1
[28] = test system: LOX IMVI; experiment: Growth inhibition of human LOXIMVI cells at 10 uM after 48 hrs by coulter counter analysis; conditions: read-out: GI; in short: as §1
[29] = test system: IGROV-1; experiment: Growth inhibition of human IGROV1 cells at 10 uM after 48 hrs by coulter counter analysis; conditions: IGROV-1, 48 h, read-out: GI; in short: as §1
[30] = test system: U-251; experiment: Growth inhibition of human U251 cells at 10 uM after 48 hrs by coulter counter analysis; conditions: U-251, 48 h, read-out: GI; in short: as §2
[31] = test system: HOP-92; experiment: Growth inhibition of human HOP92 cells at 10 uM after 48 hrs by coulter counter analysis; conditions: HOP-92, 48 h, read-out: GI; in short: as §1
[32] = test system: SN12C; experiment: Growth inhibition of human SN12C cells at 10 uM after 48 hrs by coulter counter analysis; conditions: read-out: GI; in short: as §1

SMILES	inhibition of growth at 10 µM [1] [%]	inhibition of growth at 10 µM [2] [%]	inhibition of growth at 10 µM [3] [%]	inhibition of growth at 10 µM [4] [%]	inhibition of growth at 10 µM [5] [%]	inhibition of growth at 10 µM [6] [%]	inhibition of growth at 10 µM [7] [%]	inhibition of growth at 10 µM [8] [%]	inhibition of growth at 10 µM [9] [%]	inhibition of growth at 10 µM [10] [%]	inhibition of growth at 10 µM [11] [%]	inhibition of growth at 10 µM [12] [%]	inhibition of growth at 10 µM [13] [%]	inhibition of growth at 10 µM [14] [%]	inhibition of growth at 10 µM [15] [%]	inhibition of growth at 10 µM [16] [%]	inhibition of growth at 10 µM [17] [%]	inhibition of growth at 10 µM [18] [%]	inhibition of growth at 10 µM [19] [%]	inhibition of growth at 10 µM [20] [%]	other results
CCOC(=O)c1sc(NC(=O)CN(C)C)nc1C	< 10	< 10	< 10	< 10	< 10	< 10	< 10	< 10	< 10	< 10	< 10	< 10	14.8	< 10	< 10	< 10	< 10	< 10	< 10	< 10	inhibition of growth at 10 µM [21]: < 10%; inhibition of growth at 10 µM [22]: < 10%; inhibition of growth at 10 µM [23]: < 10%; inhibition of growth at 10 µM [24]: < 10%; inhibition of growth at 10 µM [25]: < 10%; inhibition of growth at 10 µM [26]: < 10%; inhibition of growth at 10 µM [27]: < 10%; inhibition of growth at 10 µM [28]: < 10%; inhibition of growth at 10 µM [29]: < 10%; inhibition of growth at 10 µM [30]: < 10%; inhibition of growth at 10 µM [31]: < 10%; inhibition of growth at 10 µM [32]: < 10%
Cc1cnc(NC(=O)CCN2CCN(c3ccccc3)CC2)s1	< 10	< 10	< 10	< 10	< 10	< 10	< 10	< 10	< 10	< 10	< 10	< 10	12.8	< 10	< 10	< 10	< 10	< 10	< 10	< 10	inhibition of growth at 10 µM [21]: < 10%; inhibition of growth at 10 µM [22]: < 10%; inhibition of growth at 10 µM [23]: < 10%; inhibition of growth at 10 µM [24]: < 10%; inhibition of growth at 10 µM [25]: < 10%; inhibition of growth at 10 µM [26]: < 10%; inhibition of growth at 10 µM [27]: < 10%; inhibition of growth at 10 µM [28]: < 10%; inhibition of growth at 10 µM [29]: < 10%; inhibition of growth at 10 µM [30]: < 10%; inhibition of growth at 10 µM [31]: < 10%; inhibition of growth at 10 µM [32]: < 10%
